Assay results as given in ChEMBL document CHEMBL4513216, “Probing the Open Global Health Chemical Diversity Library for Multistage-Active Starting Points for Next-Generation Antimalarials” (ACS Infect Dis, 2020).

Experiment: Toxicity liver stage against HepG2, at 10uM
Format: cell-based
Set-up: test concentration 10 uM, cell line HepG2-A16-CD81EGFP
Settings: human, HepG2-A16-CD81EGFP cells; read-out: INHIBITION
Summary of the method: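 Uninfected HepG2-A16-CD81EGFP cells, 3 × 10^3 per well, 1536-well, plated on prespotted compound at 10 μM final, parasite-free screening media added to match infected plates; puromycin 10 μM positive, DMSO 0.5% negative; run in parallel with 48 h PbLuc assay at 37 °C, 5% CO2; viability by CellTiter-Glo luminescence, normalized to controls.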

| SMILES | cytotoxicity at 10 µM |
| --- | --- |
| O=C(N[C@H]1CCCC[C@@H]1O)c1ccc(-c2nc3ccccc3[nH]2)cc1 | -1.43% |
| Cc1nc(Oc2ccccc2Cl)sc1C(=O)O | -11.9% |
| CC1=Nc2c(c(=O)[nH]n2C2CCCCC2)C(c2cccnc2)S1 (configuration not stated) | 6.72% |
| Cc1nccn1CC1CCN(C(=O)c2cccs2)CC1 | -14.2% |
| COc1ccc(S(=O)(=O)NCCn2cnc(C)cc2=O)cc1C | 7.69% |
| CN(C)S(=O)(=O)N1CCN(c2cc(-n3cccc3)ncn2)CC1 | 0.781% |
| CC1c2ncc(COCC3CC3)n2CCN1S(=O)(=O)N(C)C (configuration not stated) | 18.4% |
| Cc1cccc(N2CC3(CCN(c4nncs4)C3)CC2=O)c1 (configuration not stated) | 0.179% |
| COCCO[C@H]1CCN(C(=O)c2ccoc2C)[C@H]1Cc1cnn(C)c1 | -6.98% |
| O=C([C@@H]1C[C@@H]2CCN(Cc3ccco3)C[C@H]2O1)N1CCCO1 | 4.78% |
| COc1ccc(-c2cc3nn(CC(N)=O)c(=O)n3c(C)n2)cc1 | -5.29% |
| CC(C)N1C(=O)CC(N2CCN(c3ccc(F)cc3)CC2)C1=O (configuration not stated) | 8.44% |
| CCOc1nc2cccnc2n(CC(=O)NCCOC)c1=O | -7.84% |
| COc1ccccc1NC(=O)NCC(O)(c1ccccc1)C1CC1 (configuration not stated) | -19.5% |
| O=c1ccc(-c2cccs2)nn1CN1CCCCCC1 | -5.51% |
| COCc1cnc2n1CCN(C(=O)C1=CCCCC1)C2C (configuration not stated) | -2.93% |
| O=C(CC1CC1)N1CCn2cc(Cn3cncn3)nc2C1 | -8.87% |
| CCN(Cc1ccncc1)S(C)(=O)=O | 14.4% |
| COCc1cccc(S(=O)(=O)Nc2ncc(C)s2)c1 | -8.13% |
| O=C(c1cnco1)N1CCC(Cc2cnc3ccccc3c2)CC1 | 5.08% |
| CC(=O)NCCc1cc2nc(-c3ccncc3)ccn2n1 | 2.95% |
| Cc1cc(C(F)(F)F)nc(C2(C)CCCN2CC(N)=O)n1 (configuration not stated) | 6.62% |
| CCC(=O)N1CCC1c1cc(NC2CCCC2)nc(C)n1 (configuration not stated) | -7.61% |

| SMILES | cytotoxicity at 10 µM |
| --- | --- |
| O=C(NC[C@]1(O)CN(Cc2ccccc2F)C[C@H]1O)c1cscn1 | -12% |
| CC(C)(C)c1nnc2n1C(C(=O)N1CCN(c3ncccn3)CC1)CC2 (configuration not stated) | -7.46% |
| CN1CCN(c2ccccc2CNC(=O)Cc2ccccc2F)CC1 | -1.1% |
| CC(C)CN1CCC(C(=O)NCCNC(=O)c2ccoc2)CC1 | 0.335% |
| CCC(C)(CC(=O)OC)NCc1c(C)noc1C (configuration not stated) | -3.19% |
| COCCCNC(=O)Nc1ccc(OCc2noc(C3CC3)n2)cc1 | 7.04% |
| Cc1cc(C(F)(F)F)c2c(=O)n(Cc3ccon3)n(C)c2n1 | 5.85% |
| CCCC(=O)Nc1cnn(CC(=O)Nc2ccc(SC)cc2)c1 | -8.81% |
| O=C(NCCOc1ccc(Cl)cn1)Nc1nccs1 | 11.3% |
| CC(C)c1noc(CNc2cccc(-c3nnnn3C)c2)n1 | -5.47% |
| O=C(CCNc1ncccn1)NCc1csc(Br)c1 | 5.15% |
| CCCC(=O)N1CCCN(C(=O)Nc2ccc(C)s2)CC1 | -1.24% |
| CC(C)c1cc(C(=O)N2CCN(Cc3ccco3)CC2)n[nH]1 | 2.18% |
| Cc1cc(C)n(CC2CN(Cc3ccc4c(c3)OCCO4)CCO2)n1 (configuration not stated) | -22.3% |
| c1ccc(-c2nnc3ccc(N4CCC5(CCOC5)C4)nn23)cc1 (configuration not stated) | 7.12% |
| CC(C)C(NC(=O)c1ccccc1)C(=O)N1CCC2(CC1)OCCO2 (configuration not stated) | 5.44% |
| O=C(NCCn1ccnc1)c1cc(Br)c[nH]1 | -5.2% |
| Cc1nc2n(n1)CC(NCC(=O)NCC1(c3ccccc3)CC1)CC2 (configuration not stated) | -6.52% |
| O=C(C1CCCN(Cc2cccc(F)c2)C1)N1CCc2sccc2C1 (configuration not stated) | -0.23% |
| Cc1[nH]ncc1C(C)NCc1cccnc1 (configuration not stated) | -0.98% |
| Cc1cc(C)c(CCNC(=O)NCCCC(N)=O)c(C)c1 | -1.24% |
| CC(=O)NCC1CCN(C(=O)c2ccc(Sc3ccccn3)cc2)CC1 | 9.15% |
| CC(=O)N1CCN(C(=O)c2ccc(Sc3ccccn3)cc2)CC1 | 10.7% |

| SMILES | cytotoxicity at 10 µM |
| --- | --- |
| CC(Cn1cccn1)NC(=O)N(C)Cc1ccc(C(N)=O)cc1 (configuration not stated) | 3.37% |
| CC(C)COCCC(=O)Nc1cccnc1-n1cncn1 | 1.28% |
| Cc1cnc(CN(Cc2ccccc2)CC2CCOCC2)cn1 | 15.6% |
| COc1ccc(C(=O)NS(C)(=O)=O)cc1-c1ccccc1 | -0.0142% |
| Cc1noc(CCCNC(=O)N2CCc3ccccc3C2CO)n1 (configuration not stated) | 8.69% |
| O=C(NCCNc1ncccn1)N1CCCC(C(F)(F)F)C1 (configuration not stated) | 1.05% |
| CC(C)NC(=O)N1CCC(n2ccc(C(F)(F)F)n2)CC1 | 3.02% |
| Cc1cccc(CNC(=O)CNc2cc(CO)ccc2Cl)c1 | 1.73% |
| CN(C)c1ccc(CNC(=O)c2ccc(Cl)cc2F)cc1 | -8.33% |
| Cc1cc(CNC(=O)N2CCN(c3ccccc3)CC2)no1 | 5.27% |
| CNC(=O)c1nc2c(s1)CCN(C(=O)Cc1ccc(OC)cc1)CC2 | 4.76% |
| Cc1nnc([C@@H]2CC[C@@H]3[C@@H](CCN3S(=O)(=O)c3cccnc3)O2)o1 | 0.462% |
| Cc1ccc(-c2nc3cc(S(=O)(=O)N4CCCC4)ccc3n2C)o1 | 1.38% |
| COCCNC(=O)CCC1CCN(Cc2cccc(SC)c2)CC1 | 14.6% |
| Cc1cc(NCc2noc(C(C)C)n2)nc(-c2ccccc2)n1 | 11% |
| COc1ccc(CN(C)C(=O)c2nnc(CN(C)C)o2)cc1 | -3.42% |
| Cc1nn(C)cc1C(=O)N1CCCC(c2nccn2CC2CCC2)C1 (configuration not stated) | 2.52% |
| CSCC(=O)N[C@H]1CC[C@H](Nc2nccc(-c3ccncc3)n2)C1 | 11.8% |
| Cn1c(N2CC[C@H](O)C2)nc2cc(C(N)=O)ccc21 | 5.83% |
| Cc1cc(C)c2[nH]c(=O)c(CN3CCC(O)(CN(C)C)C3)cc2c1 (configuration not stated) | -2.99% |
| CCOC(=O)CNC(=O)N1CCOC(CCc2ccccc2)C1 (configuration not stated) | -4.41% |
| COc1ccc(C(=O)N2CCC(Oc3ccc(C)cc3)(C(=O)O)CC2)o1 | 9.68% |
| CCCc1nc(CN(CC)Cc2ccc(O)c(C(=O)O)c2)no1 | -6.33% |

| SMILES | cytotoxicity at 10 µM |
| --- | --- |
| Cn1cc2ncn(CCCOc3cccnc3)c(=O)c2n1 | -5.18% |
| Cc1ncc(CNC2CC(=O)N(CCc3ccc(F)cc3)C2)n1C (configuration not stated) | -0.309% |
| C[C@H](NC(=O)C1(N(C)Cc2ccccc2)Cc2ccccc2C1)C(N)=O | 0.521% |
| NC(=O)c1csc(N2C[C@@H](CN3CCCCC3)[C@@H](CO)C2)n1 | -1.39% |
| COCc1nc(N2CCC(CCO)CC2)c2cnn(C)c2n1 | 1.22% |
| COc1ccc(O)c(C(=O)NCC2CCCN(C3CCOCC3)C2)c1 (configuration not stated) | -3.23% |
| CCNC(=O)[C@@H]1C[C@@H](n2cc(CC3CCCCC3)nn2)CN1 | 5.42% |
| Cc1cccc2sc(NC(=O)CN3CCC(C)CC3)nc12 | 2.89% |
| COc1ccc(CNCC(O)c2cccc(O)c2)cc1Br (configuration not stated) | -3.86% |
| CCC(=O)N1CCc2[nH]cnc2C12CCN(C(=O)c1snnc1C)CC2 | 13.9% |
| O=C1CC(c2cccs2)c2cnn(C3CCCC3)c2N1 (configuration not stated) | 23.3% |
| CNc1cc(CNC(=O)c2ccccc2)nc(-c2ccncc2)n1 | 0.462% |
| COc1c(C2CCCN2C(=O)c2cc(C)on2)c(C)nn1C (configuration not stated) | 0.407% |
| COc1ccc(S(=O)(=O)NC(=O)COC2CCCCC2)cc1 | -1.64% |
| CCOc1ccc(Cl)c(C(=O)N2CCN(CC(O)CC)CC2)n1 (configuration not stated) | -4.85% |
| CC(C)c1ncncc1C(=O)N1CCCN(Cc2ccccc2)CC1 | -6.9% |
| CC(C)N1CCN(C(=O)c2ccc(Cn3ccccc3=O)o2)CC1 | -13.1% |
| Cc1nnc2n1CCN(Cc1csc(-c3ccsc3)n1)C2 | -12.4% |
| COc1ccc(Cl)cc1NCCC(=O)NCCNc1cnccn1 | -10.3% |
| CCc1noc(CN(Cc2ccc3c(c2)OCO3)C2CCCC2)n1 | -0.315% |
| Cc1noc(C)c1CN(C)C(=O)NC1CCCN(S(C)(=O)=O)C1 (configuration not stated) | -13.9% |
| COc1ccc(CC(=O)NC2CCN(CC(F)F)CC2)cc1OC | -8.48% |
| O=C(NCC(F)(F)F)c1ccc(-c2ccco2)[nH]c1=O | -21.6% |

| SMILES | cytotoxicity at 10 µM |
| --- | --- |
| Cc1ccc2oc(C(=O)N3CCc4nnc(N(C)C)cc4C3)cc2n1 | -3.25% |
| CC(C)n1ccnc1CN1CCCN(C(=O)CC2C=CCC2)CC1 (configuration not stated) | 3.08% |
| CC(NCc1cccnc1)c1ccc(OCC(=O)NC2CC2)cc1 (configuration not stated) | 2.36% |
| Cc1cc(CN(Cc2cccs2)CC2CCCO2)no1 (configuration not stated) | 2.86% |
| O=C(NCc1nncn1-c1ccccc1)C1CC(=O)N(CC2CC2)C1 (configuration not stated) | -2.97% |
| Cc1cc(C2CCCN(C(=O)c3ccc(C)[nH]c3=O)C2)n[nH]1 (configuration not stated) | -5.65% |
| Cn1cc(-c2nc(CN3CCc4c(ncn4C4CC4)C3)cs2)cn1 | -17.6% |
| CCc1ccc(OCC(O)CN2CCN(S(C)(=O)=O)CC2)cc1 (configuration not stated) | 7.07% |
| CN(C)c1cc(CNC(=O)c2ccc(=O)[nH]n2)ccn1 | 0.962% |
| Cc1cnn(CC2CCCN2C(=O)CCc2ccsc2)c1 (configuration not stated) | -1.64% |
| CCC(CO)NCc1ccc(-c2ccc(F)cc2)o1 (configuration not stated) | -5.67% |
| c1ccc(CN2CCOC3(CCN(c4ncccn4)CC3)C2)nc1 | -2.42% |
| CN(C)CCN1CCOCC2(C1)CN(Cc1nccs1)CCO2 (configuration not stated) | 6% |
| COC[C@@H]1CCC[C@@]12CN(Cc1ccc(C)s1)CCO2 | 6.76% |
| Cc1nc(CN2CCC3(CC2)CC(=O)N(C)c2ccccc23)cs1 | 0.0115% |
| CN1[C@H](CN2CCCC2)C[C@@H]2CN(C(=O)c3cccn3C)CC[C@@H]21 | 5.57% |
| CCOCC(=O)N1CCOCC2(CCN(c3ncccn3)C2)C1 (configuration not stated) | -2.22% |
| COCCN1C[C@@H]2CN(Cc3cccc(C)n3)C[C@@H]2C1=O | 6.66% |
| COCCN1C(=O)CCC12CCN(c1ncc(F)cn1)CC2 | 0.632% |
| O=C(CCn1cncn1)N1C[C@@H]2CC[C@H]1CN(Cc1cccnc1)C2 | 7.39% |
